Measured values collected from several papers.
Target: G protein-coupled receptor kinase 6 (GRK6, Homo sapiens, UniProt P43250)

Cc1cc(NC(=O)c2cccc3cc(-c4cccc5[nH]nc(N)c45)ccc23)ccc1F
activity vs control (enzyme activity, inhibitor; 0.1 µM): 93%

CCCOc1ccc(OC)c(F)c1C(=O)c1ccc(C(=O)N[C@@H]2CNC[C@H]2NC(=O)c2ccc3[nH]ncc3c2)cc1
remaining activity (enzyme activity, inhibitor; 10 µM): 104%

O=C1Nc2ccc(Cl)cc2C1=Cc1cc(Cl)c(O)c(Cl)c1
remaining signal (cell-free assay; 0.5 µM): 89.6%

CCCS(=O)(=O)Nc1ccc(F)c(C(=O)c2c[nH]c3ncc(-c4ccc(Cl)cc4)cc23)c1F
inhibition (enzyme activity, inhibitor; 1 µM): < 10%

CNC(=O)c1cc(Oc2ccc(NC(=O)Nc3ccc(Cl)c(C(F)(F)F)c3)cc2)ccn1
inhibition (enzyme activity, inhibitor; 0.3 µM): 2%

O=C(Nc1cnn(-c2csc(C(=O)NC3COC3)c2)c1)Nc1ccccc1Cl
remaining activity (enzyme activity, inhibitor; 5 µM): 97.9%

N#CCCc1ccc2c(c1)-c1[nH]c3ccc([N+](=O)[O-])cc3c1CC(=O)N2
remaining signal (cell-free assay; 0.5 µM): 91.5%

Cc1ccc(Nc2nccc(N(C)c3ccc4c(C)n(C)nc4c3)n2)cc1S(N)(=O)=O
inhibition (enzyme activity, inhibitor; 10 µM): 2%

COc1cc2ncnc(Nc3ccc(Oc4ccccc4)c(C)c3C)c2cc1OC
inhibition (enzyme activity, inhibitor; 1 µM): -2%

CC(C)(C)c1nc2c(s1)c1nc(N)ncc1c1ccc(NS(=O)(=O)c3c(F)cccc3F)c(F)c12
remaining activity (enzyme activity, inhibitor, radiometric; 1 µM): 76%

CCN(CC)CCNC(=O)c1c(C)[nH]c(/C=C2\C(=O)Nc3ccc(F)cc32)c1C
inhibition (enzyme activity, inhibitor; 10 µM): 73%

Cc1cnc(NC2CCOCC2)nc1-n1cnc(C(=O)NC(CN)c2cc(F)cc(Cl)c2)c1 (stereo not drawn)
remaining activity (enzyme activity, inhibitor, radiometric; 1 µM): 81%
